Experimental data published in the RNAGym collection of RNA variant scans (doi:10.1126/science.aae0568).
This sample holds only a part of the variants without activity.

B1: tRNA (parent)
chain: GUUCCGUUGGCGUAAUGGUAACGCGUCUCCCUCCUAAGGAGAAGACUGCGGGUUCGAGUCCCGUACGGAACG

Variants of: B1
Assay: yeast fitness relative to wild type (ratio to wild type); higher = fitter; tRNA-Arg(CCU), competitive growth, 37 C, YPD
Summary of the method: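 A pool of Saccharomyces cerevisiae strains, each with a tRNA-Arg(CCU) gene variant at the native genomic locus, was competed in YPD at 37°C for 24 hours across six parallel replicates. The variants had been chemically synthesised at a 3% per-site mutation rate over 69 sites, and gene amplicons before and after competition were read by 100-nucleotide paired-end sequencing. Darwinian fitness relative to wild type rested on changes in genotype frequencies. Genotypes required ≥ 100 starting reads, and estimates < 0.5 were set to 0.5.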

Variant | yeast fitness
GUUCGGUUGGCGUAAUGGUACCGCGUCUCCCUCCUAAGGAGAAGACUGCGGGUUCGAGUCCCGUACGGAACG [C5G A21C] | 0.636
GUUCGGUUGGCGUAGAGGUGACGCGUCACACUACUUAGGAGAAGACUGCAGGUUCGAGUCCCGUAUGGAACG [C5G A15G U16A A20G U28A C30A C33A A36U G50A C66U] | ≤ 0.5
GUUCGGUUGGCGUAUUGGUAACGAGUCUCCCUCCUAAGGAGAAGACUGCGGGUUCGAGUCCCGUACGGAACG [C5G A15U C24A] | 0.654
GUUCGGUUGGCGUAAUGGUGACGCGUCUCCCUCCUAAGGAGUAGACUGCGGGUUCGAGUCCCGUACGGAACG [C5G A20G A42U] | 0.66
GUUCGGUUGGCGUAAUGGUUACGCGUCUCCCUCCUAAGGAGAAGACUGCGGGUUCGAGUCCCGUACGGACCG [C5G A20U A70C] | 0.68
GUUCGGUUGGCGUAAUGGUGACGCGUCUCCCUCCUAAGGGGAAAAGUGCGGGUUCGAGUCCCGUACGGACCG [C5G A20G A40G G44A C46G A70C] | ≤ 0.5
GUUCGGUUGGCGUAAUGGUCACGCGUCUGCCUCCUAAGGAGAAGACUGCGGGUUCGAGUCCCGUACGGAACG [C5G A20C C29G] | 0.538
GUUCGGUUGGCGUAGUGGUAACGCGUGACCCACCUAAGGAGAAGGUUGCGGGUUCGAGUCCCGUACGGAACG [C5G A15G C27G U28A U32A A45G C46U] | 0.573
GUUCGGUUGGCGUAAUGGUUACGCGUCUCUCUCCUAAGGAGAAGACUGCGGGUUCGAGUCCUGUACGGAACG [C5G A20U C30U C62U] | ≤ 0.5
GUUCGGUUGGCGUAAUGGUUACGCGUCUCCCUCCUAAGGAGAAGACUGCGGGUUCGAGUCCCGUAUGGUACG [C5G A20U C66U A69U] | ≤ 0.5
GUUCGGUUGGCGUAAUGGUUACGCGUCUCCCUCCUAGGGAGAAGACUGCGGGUUCGAGUCCCGUACGGAACG [C5G A20U A37G] | ≤ 0.5
GUUCGGUUGGCGUAAUGGUUACGCAUCUCCCUCCUAAGGAAAAGACUGCGGGUUGGAGUCCCGUACGGAACG [C5G A20U G25A G41A C55G] | ≤ 0.5
GUUCGGUUGGCGUAAUGGUCACGCGUCUCCCUCGUAAGGAGAAGACUGCGGGUUCGAGUCCCGUACGGAACG [C5G A20C C34G] | ≤ 0.5
GUUCGGUUGGCGUAUUGGUAACGCGUCUCCCUCCUAAGGAAAAGACUGCGGGUUCGAAUCCCGUACGGAACG [C5G A15U G41A G58A] | ≤ 0.5
GUUCGGUUGGCGUAAUGGUUACGCGUCUCCCUCCUAAGGAGAAGAAUGCGGGUUCGUGUCCCGUACGGAACG [C5G A20U C46A A57U] | ≤ 0.5
GUUCGGUUGGCGUAAUGGUUACGCGUCUCCCUCCUAAGGAGAAGACUGCGCGUUCGAGUCCCGUACGGAACG [C5G A20U G51C] | ≤ 0.5
GUUCGGUUGGCGUAUUGGUAACGCGUCUCCCUCCUAAGGACAAGACUGCGGGUUAGAGUCCCGUACGGAACG [C5G A15U G41C C55A] | ≤ 0.5
GUUCGGUUGGCGUAAUGGUGAGGCGUCUGCCUCCUAAGGAGAAGACUGCGGGUUCGAGUCCCCUACGGUACG [C5G A20G C22G C29G G63C A69U] | 0.527
GUUCGGUUGGCGUAUUGGUAACGCGUCUCCCUCCUAAGGAGAACACUGCAGGUACGAGUCCCGUACGGAACG [C5G A15U G44C G50A U54A] | ≤ 0.5

Variant | yeast fitness
GUUCGGUUGGCGUAAUGGUGACGCGUCUCCAUCCUAAGGAGAAGACUGCGGGUUCGAGUCCCGUACGGAACG [C5G A20G C31A] | ≤ 0.5
GUUCGGUUGGCGUAAUGGUUACGCGUCUCCCUCCUAAGGAGAAGACUGCGGGUACGAGUCCCGUACGGAACG [C5G A20U U54A] | ≤ 0.5
GUUCGGUUGGCGUAAUGGUGACGCGUCUCCCUCAUAAGGUGAAGACUGCGGGUUCGAGUCCCGUACGGAACG [C5G A20G C34A A40U] | ≤ 0.5
GUUCGGUUGGCGUAAUGGUUACGCGUCUCCCUCCUAAGGAGAAGAUUGCGGGUUCGAGUCCCGUACGGAACG [C5G A20U C46U] | 0.601
GUUCGGUUGGCGUAUUGGUAACGCGUCUCCCUCCUAAGGAGAAGAUUGCGGGUUCGAGUCCCGUACGGAACG [C5G A15U C46U] | 0.594
GUUCGGUUGGCGUAAUGGUACCGCGUCUUCGUCCUAAGGAGAUGACUGCGGGUUCGAGUCCCGUUCGGAACG [C5G A21C C29U C31G A43U A65U] | ≤ 0.5
GUUCGGUUGGCGUAGUGGUAACGCGUCUCCCUCCUGAGGAGAGGACUGCGGGUUCGAGUCCCGUACGGAACG [C5G A15G A36G A43G] | 0.593
GUUCGGUUGGCGUAGAGGUGACGCGUCACACUACUUAGGAGAAGACUGCGGGUUCGAGUCCCAUACGGCACG [C5G A15G U16A A20G U28A C30A C33A A36U G63A A69C] | ≤ 0.5
GUUCGGUUGGCGUACUGGUAACGCGUCUCCCUCCUAAGGAGAAGACUCCGGGUUCGAGUCCCGUACGUAACG [C5G A15C G48C G68U] | ≤ 0.5
GUUCGGUUGGCGUAAUGGUUACGCGUCGCCCUCCUAAGGAGAAGACUGCGGGUUCGAGUCCCGUACGGAACG [C5G A20U U28G] | ≤ 0.5
GUUCGGUUGGCGUAAUGGUCACGCGUCUCCCUCCUAAGCAGAAGACUGCGGGUUCGAGUCCUCUACGGAACG [C5G A20C G39C C62U G63C] | ≤ 0.5
GUUCGGUUGGCGUAAUGGUACCGCGUCUCCCUUCUAAGGAGAAGACUGCGGGUUCGAGUCCCGUACGGAACG [C5G A21C C33U] | 0.535
GUUCGGUUGGCGUAAUGGUACCGCGUCUCCCUGCUAAGGAGAAGACUGCGGGUUCGAGUCCCGUACGGAACG [C5G A21C C33G] | ≤ 0.5
GUUCGGUUGGCGUAUUGGUAACGCGUCUGCCUCCUAAGGAGAAGACUGCGGGUUCGAGGCCCGUACGGAACG [C5G A15U C29G U59G] | ≤ 0.5
GUUCGGUUGGCGUAAUGGUUACGCAUCUCCCUCCUAAGGAAAAGACUGCGGGUUGGAGUCCCGGACGGAACG [C5G A20U G25A G41A C55G U64G] | 0.534
GUUCGGUUGGCGUAGUGGUAACGCGUCCCCCUCCUAAGGAGAAGCCUGCGGGUUCGAGUCCCGUACGGAACG [C5G A15G U28C A45C] | ≤ 0.5
GUUCGGUUGGCGUAAUGGUGACGCGUCUCCCUCCUAAGGAGGAGACUGCGGGUUCGAGUCCCGUAGGGAACG [C5G A20G A42G C66G] | ≤ 0.5
GUUCGGUUGGCGUAGAGGUGACGCGUCACACUACUUAGGAGAAGACUGCGGGUUCGAGUCCCGUACGGCACG [C5G A15G U16A A20G U28A C30A C33A A36U A69C] | 0.578
